Structures are written as SMILES.

The subject of test [1] is B16. Put plainly: The compound was tested for inhibition of B16-BL6 melanoma cells growing in culture. It is filed as functional, cell-based. The note with it: Mus musculus.
Test [2] concerns B16. As to the kind of experiment: The compound was tested for inhibition of B16-BL6 melanoma cells growing in culture with 0.25 mM DFMO. The class given is functional, cell-based. As to conditions: Mus musculus.
Test [3] deals with B16. As to the kind of experiment: The compound was tested on [3H]spermidine uptake into BL6 cells at 0.5(mM)conc. It is filed as functional, Mus musculus. In outline: (§1)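 B16-BL6 melanoma cells were grown in DMEM with 10% heat-inactivated FBS, pyruvate, nonessential amino acids, glutamine, vitamins and 5 μg/mL insulin at […] in 5% CO2. They were pretreated with DFMO at 0–1.0 mM, then [3H]spermidine uptake was read as cpm per million cells. Values are mean ± SEM, compared by Duncan's and LSD tests.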

The test system of test [4] is B16. Put plainly: The compound was tested on spermidine content of the cells at 0.1(mM)conc. It is filed as functional, Mus musculus. In outline: (§2)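 B16-BL6 cells were cultured in supplemented DMEM and pretreated with DFMO at 0–1.0 mM. Cells were PBS-washed and pelleted, then extracted in 0.3 M perchloric acid with 1,6-hexanediamine internal standard (10 nmol per million cells). Extracts were benzoylated before the column and run by reversed-phase HPLC on a C8 cartridge at ambient temperature, 1.5 mL/min. Quantitation used a 0.05–10 nmol/mL standard curve.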

Test [5] has as its system B16. As to the kind of experiment: The compound was tested on spermidine content of the cells at 1.0(mM)conc. It is filed as functional, Mus musculus. In outline:
as §2

For test [6], the system named is B16. As to the kind of experiment: The compound was tested in vitro for inhibition of cell growth on the B16-BL6 melanoma cells at 0.75(mM)conc. The class given is functional, Mus musculus.
Test [7] concerns B16. As to the kind of experiment: The compound was tested on [3H]-spermidine uptake into BL6 cells at 0.75(mM)conc. It is filed as functional, Mus musculus. Summed up:
as §1

The subject of test [8] is B16. Put plainly: The compound was tested in vitro for inhibition of cell growth on the B16-BL6 melanoma cells at 0.0(mM)conc. The class given is functional, Mus musculus.
The test system of test [9] is B16. As to the kind of experiment: The compound was tested on spermidine content of the cells at 0.75(mM)conc. The class given is functional, Mus musculus. Summed up: as §2
In test [10] the test system is B16. As to the kind of experiment: The compound was tested on [3H]spermidine uptake into BL6 cells at 0.0(mM)conc. The class given is functional, Mus musculus. In outline:
as §1

The subject of test [11] is B16. Put plainly: The compound was tested in vitro for inhibition of cell growth on the B16-BL6 melanoma cells at 0.25(mM)conc. It is filed as functional, Mus musculus.
Test [12] deals with B16. As to the kind of experiment: The compound was tested in vitro for inhibition of cell growth on the B16-BL6 melanoma cells at 1.0(mM)conc. The class given is functional, Mus musculus.
In test [13] the test system is B16. As to the kind of experiment: The compound was tested in vitro for inhibition of cell growth on the B16-BL6 melanoma cells at 0.1(mM)conc. The class given is functional, Mus musculus.
The test system of test [14] is B16. Put plainly: The compound was tested in vitro for inhibition of cell growth on the B16-BL6 melanoma cells at 0.5(mM)conc. It is filed as functional, Mus musculus.
Test [15] concerns B16. As to the kind of experiment: The compound was tested on spermidine content of the cells at 0.25(mM)conc. The class given is functional, Mus musculus. In outline:
as §2

Test [16] concerns B16. As to the kind of experiment: The compound was tested on spermidine content of the cells at 0.0(mM)conc. It is filed as functional, Mus musculus. In outline:
as §2

Test [17] deals with B16. Put plainly: The compound was tested on [3H]spermidine uptake into BL6 cells at 0.25(mM)conc. The class given is functional, Mus musculus. In outline: as §1
The test system of test [18] is B16. As to the kind of experiment: The compound was tested on [3H]-spermidine uptake into BL6 cells at 0.1(mM)conc. It is filed as functional, Mus musculus. In outline:
as §1

The test system of test [19] is B16. Put plainly: The compound was tested on [3H]spermidine uptake into BL6 cells at 1.0(mM)conc. It is filed as functional, Mus musculus. In outline: as §1
Test [20] deals with B16. Put plainly: The compound was tested on spermidine content of the cells at 0.5 mM) conc. It is filed as functional, Mus musculus. Summed up: as §2

The term IC50 denotes the point on the concentration scale where inhibition reaches its midpoint. Higher therefore signals a need for much substance. For `O=C(O)CCCc1ccc(N(CCCl)CCCl)cc1` [CHLORAMBUCIL], the IC50 was found to be 220 µM with B16 [1] and 280 µM in the test with B16 [2].

In the case of `NCCCC(N)(C(=O)O)C(F)F` (stereo unspecified) [EFLORNITHINE], the cpm/million cells in the test with B16 [3] was 214540; in the test on B16 [7], 226404; in the test on B16 [10], 146600; with B16 [17], 219910; in the test on B16 [18], 221610; in the test on B16 [19], 250160. For the same compound, the Spermidine concentration is 0.6 nM (10e6*cells)-1 with B16 [4]; 0.35 nM (10e6*cells)-1 in the test with B16 [5]; 0.52 nM (10e6*cells)-1 in the test on B16 [9]; 0.34 nM (10e6*cells)-1 in the test with B16 [15]; 2.07 nM (10e6*cells)-1 in the test on B16 [16]; 0.55 nM (10e6*cells)-1 in the test with B16 [20]. For the same compound, the Cell growth was 1330000 number of cells ml-1 in the test with B16 [6]; 2430000 number of cells ml-1 in the test on B16 [8]; 1940000 number of cells ml-1 with B16 [11]; 1480000 number of cells ml-1 with B16 [12]; 2180000 number of cells ml-1 with B16 [13]; 1090000 number of cells ml-1 in the test with B16 [14].

In the case of `NCCCNC(CCCN)C(=O)NCCc1ccc(O)c(O)c1` (stereo unspecified), the IC50 came out at 1230 µM with B16 [1] and 1310 µM in the test on B16 [2].

For `NCCCNC(CCCN)C(=O)NCCc1ccc(N(CCCl)CCCl)cc1` (stereo unspecified), the figures for the IC50 in the test with B16 [1] and in the test with B16 [2] were 333 µM and 512 µM, respectively.

For `CC(=O)NCCc1ccc(O)c(O)c1`, the values for the half-inhibitory concentration (IC50) with B16 [1] and in the test with B16 [2] were 1220 µM and 2060 µM, respectively.

The values are drawn from ChEMBL document CHEMBL1125356, “Synthesis and evaluation of novel spermidine derivatives as targeted cancer chemotherapeutic agents” (J Med Chem, 1992).
